Experimental findings from PubChem BioAssay AID504818 (Southern Research Specialized Biocontainment Screening …, 2011) are described below.

The structures appear in SMILES notation. Several values for one entry are separate records, joined by “and”; a condition that tells them apart may be missing. Equal values may be shown once. Activity calls are given as the source filed them.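 The calls were made as follows: active = any dose giving under 70% viability, per first replicate; inactive = the rest.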

In assay [1] the test system is HEp-2 viability, ATP luminescence. The assay can be described thus: HEp-2 cell cytotoxicity, SAR follow-up, cytotoxicity control for RSV inhibitor project, synthesized compounds, set 8 (AID 504818). A digest of the protocol: (§1)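 Material: Uninfected HEp-2 human cells, ATP-based viability | Buffer or medium: DMEM/F12 growth medium supplemented with heat-inactivated FBS | Benchmarks: Cell-only wells as 100% reference | Dosing: Eight 1:2 steps, 0.39–50 µM, 0.5% DMSO | Signal: ATP luminescence (CellTiter-Glo) | Evaluation: % viability and CC50 (0–100 bounded fit) | Times: 6 d compound exposure, 37 °C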

Test in assay [2]: as above
Particulars: HEp-2 viability, ATP luminescence; at 50 µM (top of the series). In outline: as §1

Regarding `Cc1ccc(Cn2c(=O)n(Cc3ccc(C(=O)NC(C)(C)C)cc3)c(=O)c3ccccc32)cc1`, in assay [1], the CC50 was 10.2 µM. Consider `Cc1cc(C)cc(NC(=O)[C@@H]2CCCN2S(=O)(=O)c2cccc3cccnc23)c1`, for which the CC50 in assay [1] is 32.2 µM. With `COCCCNC(=O)c1ccc(Cn2c(=O)c3ccccc3n(Cc3cc(C)on3)c2=O)cc1`, the CC50 in assay [1] was 7 µM. Regarding `Cc1ccc(NC(=O)[C@@H]2CCCN2S(=O)(=O)c2cccc3cccnc23)cc1`, in assay [1], the CC50 was 33.1 µM. Turning to `Cc1cccc(NC(=O)[C@@H]2CCCN2S(=O)(=O)c2cccc3cccnc23)c1`, in assay [1], the half-maximal cytotoxic concentration (CC50) was 20.8 µM. Same read-out and setting: with `Cc1ccc(C(C)C)cc1NC(=O)[C@@H]1CCCN1S(=O)(=O)c1cccc2cccnc12` the figure was 10.6 µM. For `Cc1ccc(NC(=O)C2CCCN2S(C)(=O)=O)c(C)c1` (stereo unspecified), the viability in assay [2] is 96.3% (inactive). In the case of `Cc1ccc(NC(=O)C2CCCN2S(=O)(=O)c2cccc3ccccc23)c(C)c1` (stereo unspecified), the CC50 in assay [1] was 18.4 µM. Regarding `COCCCNC(=O)c1ccc(Cn2c(=O)c3ccc(Br)cc3n(Cc3ccc(C)cc3)c2=O)cc1`, the 50% cytotoxic concentration (CC50) in assay [1] was 39 µM. With `Cc1ccc(NC(=O)C(C)NS(=O)(=O)c2cccc3cccnc23)c(C)c1` (stereo unspecified), the viability in assay [2] was 77.7% (inactive). Take `Cc1ccc(NC(=O)[C@H]2CCCN2S(=O)(=O)c2cccc3cccnc23)c(C)c1`: the CC50 in assay [1] was 40.9 µM. As for `Cc1cccc(NC(=O)[C@@H]2CCCN2S(=O)(=O)c2cccc3cccnc23)c1C`, the 50% cytotoxic concentration (CC50) in assay [1] was 49.5 µM. As for `Cc1ccc(NC(=O)C2CCCN2S(=O)(=O)c2cccc3cccnc23)c(C)c1` (stereo unspecified), the CC50 in assay [1] was 33.4 µM. Same read-out and setting: the value for `Cc1ccc(Cl)c(NC(=O)[C@@H]2CCCN2S(=O)(=O)c2cccc3cccnc23)c1` was 13.6 µM. As to `CCCn1c(=O)n(Cc2ccc(C(=O)NCCCOC)cc2)c(=O)c2ccccc21`, in assay [1], the half-maximal cytotoxic concentration (CC50) was 22.8 µM. As for `Cc1ccc(C(C)(C)C)cc1NC(=O)[C@@H]1CCCN1S(=O)(=O)c1cccc2cccnc12`, the CC50 in assay [1] was 6.2 µM. Turning to `Cc1ncccc1NC(=O)[C@@H]1CCCN1S(=O)(=O)c1cccc2cccnc12`, the viability in assay [2] was 72.6% (inactive).

Turning to `COCCCNC(=O)c1ccc(Cn2c(=O)c3ccccc3n(C)c2=O)cc1`, in assay [1], the CC50 was 15 µM. Take `CC(C)c1ccccc1NC(=O)[C@@H]1CCCN1S(=O)(=O)c1cccc2cccnc12`: the CC50 in assay [1] was 30.1 µM. On to `O=C(Nc1ccccc1)[C@@H]1CCCN1S(=O)(=O)c1cccc2cccnc12`, for which the CC50 in assay [1] is 38.4 µM. With `COc1ccc(C)cc1NC(=O)[C@@H]1CCCN1S(=O)(=O)c1cccc2cccnc12`, the viability in assay [2] was 82% (inactive). Take `Cc1ccc(NC(=O)[C@@H]2CCCN2S(=O)(=O)c2cccc3cccnc23)c(C)c1`: in assay [1], the CC50 is 33 µM. As for `Cc1ccc(C(F)(F)F)cc1NC(=O)[C@@H]1CCCN1S(=O)(=O)c1cccc2cccnc12`, the CC50 in assay [1] is 3.7 µM. For the molecule `Cc1ccc(C)c(NC(=O)[C@@H]2CCCN2S(=O)(=O)c2cccc3cccnc23)c1`, the CC50 in assay [1] was 36.2 µM and 32.9 µM. Take `Cc1ccc(Cl)cc1NC(=O)[C@@H]1CCCN1S(=O)(=O)c1cccc2cccnc12`: in assay [1], the cytotoxic concentration (CC50) is 9.25 µM. `Cc1ccc(F)cc1NC(=O)[C@@H]1CCCN1S(=O)(=O)c1cccc2cccnc12`: the 50% cytotoxic concentration (CC50) in assay [1] is 22.5 µM.
